Test results from ChEMBL document CHEMBL2417474, “Synthesis, antiproliferative and anti-inflammatory activities of some novel 6-aryl-2-(p-(methanesulfonyl)phenyl)-4,5-dihydropyridazi-3(2H)-ones” (Eur J Med Chem, 2013).

Assays:
Assay type in all cases: functional
MDA-MB-231 [1] = experiment: Growth inhibition of human MDA-MB-231 cells after 48 hrs by sulforhodamine B assay; conditions: MDA-MB-231, 48 h
Procedure, shortened: (§1)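 NCI 60-cell-line panel grown in RPMI-type medium with 5% fetal calf serum and 2 mM L-glutamine. Cells preincubated 24 h, then exposed continuously for 48 h to compound in DMSO at 10^-4 to 10^-8 M (five 10-fold levels). Growth read by SRB protein stain. GI50 is the concentration giving a 50% reduction in net protein increase relative to control cells.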

OVCAR-4 [2] = experiment: Growth inhibition of human OVCAR4 cells assessed as cell growth at 10 uM after 48 hrs by sulforhodamine B assay; conditions: OVCAR-4, 48 h, read-out: Activity
MDA-MB-231 [3] = experiment: Growth inhibition of human MDA-MB-231 cells assessed as cell growth at 10 uM after 48 hrs by sulforhodamine B assay; conditions: MDA-MB-231, 48 h, read-out: Activity
TK-10 = experiment: Growth inhibition of human TK10 cells after 48 hrs by sulforhodamine B assay; conditions: TK-10, 48 h
Procedure, shortened: (§2)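 NCI 60-line panel. Cells were grown in medium with 5% fetal calf serum and 2 mM L-glutamine and preincubated 24 h in plates. Compound in DMSO was added at 10^-4 to 10^-8 M (five 10-fold levels), with continuous exposure for 48 h. Growth was read by SRB protein staining. GI50 is the concentration giving 50% reduction in net protein increase versus control cells.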

HCT-116 = experiment: Growth inhibition of human HCT116 cells assessed as cell growth at 10 uM after 48 hrs by sulforhodamine B assay; conditions: HCT-116, 48 h, read-out: Activity
SK-MEL-2 = experiment: Growth inhibition of human SK-MEL-2 cells after 48 hrs by sulforhodamine B assay; conditions: SK-MEL-2, 48 h
Procedure, shortened: (§3)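 NCI 60-cell-line panel. Cells were grown in medium with 5% fetal calf serum and 2 mM L-glutamine, then preincubated 24 h in plates. Compounds were added from DMSO at five 10-fold concentrations from 100 to 0.01 µM and left on cells continuously for 48 h. Cell growth was read by sulforhodamine B protein stain. GI50 is the concentration that halves net protein increase relative to control cells.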

SK-MEL-28 = experiment: Growth inhibition of human SK-MEL-28 cells after 48 hrs by sulforhodamine B assay; conditions: SK-MEL-28, 48 h; procedure, shortened: as §3
MDA-MB-435 = experiment: Growth inhibition of human MDA-MB-435 cells after 48 hrs by sulforhodamine B assay; conditions: MDA-MB-435, 48 h; procedure, shortened: as §3
DU-145 = experiment: Growth inhibition of human DU145 cells after 48 hrs by sulforhodamine B assay; conditions: DU-145, 48 h; procedure, shortened: as §1
HOP-92 = experiment: Growth inhibition of human HOP92 cells assessed as cell growth at 10 uM after 48 hrs by sulforhodamine B assay; conditions: HOP-92, 48 h, read-out: Activity
CAKI-1 = experiment: Growth inhibition of human CAKI-1 cells after 48 hrs by sulforhodamine B assay; conditions: CAKI-1, 48 h; procedure, shortened: as §1
LOX IMVI [4] = experiment: Growth inhibition of human LOXIMVI cells after 48 hrs by sulforhodamine B assay; procedure, shortened: as §1
UACC-257 = experiment: Growth inhibition of human UACC257 cells after 48 hrs by sulforhodamine B assay; conditions: UACC-257, 48 h; procedure, shortened: as §2
Rattus norvegicus = experiment: Antiinflammatory activity in Wistar rat assessed as inhibition of carrageenan-induced paw edema at 0.05 mmol/kg, po administered 30 mins prior challenge measured after 3 hrs
Procedure, shortened: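 Wistar rats of either sex, 150–175 g, fasted 16 h, 6 per group. Dosed orally at 0.05 mmol/kg, suspended in 1% CMC in water (10 ml/kg). 30 min later, 0.1 ml of 1% carrageenan in saline injected subplantar into the left hind paw. Paw volume read by plethysmometer at 0, 3 and 5 h. % inhibition = (1 − Vt/Vc) × 100 against the vehicle group.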

PC-3 = experiment: Growth inhibition of human PC3 cells assessed as cell growth at 10 uM after 48 hrs by sulforhodamine B assay; conditions: PC-3, 48 h, read-out: Activity
OVCAR-4 [5] = experiment: Growth inhibition of human OVCAR4 cells after 48 hrs by sulforhodamine B assay; conditions: OVCAR-4, 48 h; procedure, shortened: as §3
OVCAR-3 = experiment: Growth inhibition of human OVCAR3 cells after 48 hrs by sulforhodamine B assay; conditions: OVCAR-3, 48 h; procedure, shortened: as §3
UACC-62 = experiment: Growth inhibition of human UACC62 cells after 48 hrs by sulforhodamine B assay; conditions: UACC-62, 48 h; procedure, shortened: as §2
SK-MEL-5 = experiment: Growth inhibition of human SK-MEL-5 cells assessed as cell growth at 10 uM after 48 hrs by sulforhodamine B assay; conditions: SK-MEL-5, 48 h, read-out: Activity
T47D = experiment: Growth inhibition of human T47D cells assessed as cell growth at 10 uM after 48 hrs by sulforhodamine B assay; conditions: read-out: Activity
Procedure, shortened: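 Single-dose NCI screen. Tumor lines were cultured in medium with 5% fetal calf serum and 2 mM L-glutamine, preincubated 24 h, then given compound in DMSO. After 48 h continuous exposure, cell growth was estimated by sulforhodamine B protein assay.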

LOX IMVI [6] = experiment: Growth inhibition of human LOXIMVI cells assessed as cell growth at 10 uM after 48 hrs by sulforhodamine B assay; conditions: read-out: Activity
MCF7 = experiment: Growth inhibition of human MCF7 cells assessed as cell growth at 10 uM after 48 hrs by sulforhodamine B assay; conditions: MCF7, 48 h, read-out: Activity
SN12C = experiment: Growth inhibition of human SN12C cells assessed as cell growth at 10 uM after 48 hrs by sulforhodamine B assay; conditions: read-out: Activity
RXF 393 = experiment: Growth inhibition of human RXF393 cells assessed as cell growth at 10 uM after 48 hrs by sulforhodamine B assay; conditions: RXF 393, 48 h, read-out: Activity
HT-29 = experiment: Growth inhibition of human HT-29 cells after 48 hrs by sulforhodamine B assay; conditions: HT-29, 48 h; procedure, shortened: as §1
UO-31 = experiment: Growth inhibition of human UO31 cells after 48 hrs by sulforhodamine B assay; conditions: UO-31, 48 h; procedure, shortened: as §2
SNB-19 = experiment: Growth inhibition of human SNB19 cells after 48 hrs by sulforhodamine B assay; conditions: SNB-19, 48 h; procedure, shortened: as §3
SF-539 = experiment: Growth inhibition of human SF539 cells assessed as cell growth at 10 uM after 48 hrs by sulforhodamine B assay; conditions: SF-539, 48 h, read-out: Activity
[7] = read-out: LC50 (the source's name)

With `Cc1cc(O)ccc1C1=NN(c2ccc(S(C)(=O)=O)cc2)C(=O)CC1` the GI50 (MDA-MB-231 [1]) was 17.1 µM, the LC50 (MDA-MB-231 [1]) was > 100 µM and the TGI (MDA-MB-231 [1]) was > 100 µM. The growth at 10 µM (OVCAR-4 [2]) was 98%, the growth at 10 µM (MDA-MB-231 [3]) was 74.8% and the GI50 (TK-10) was 80.5 µM. The TGI (TK-10) was > 100 µM, the CC50 (TK-10; [7]) was > 100 µM and the growth at 10 µM (HCT-116) was 52.4%. For the same compound, the GI50 (SK-MEL-2) was 3.48 µM, the LC50 (SK-MEL-2) was > 100 µM and the TGI (SK-MEL-2) was 32.8 µM. The GI50 (SK-MEL-28) was 9.56 µM, the TGI (SK-MEL-28) was > 100 µM and the CC50 (SK-MEL-28; [7]) was > 100 µM. The GI50 (MDA-MB-435) was 1.28 µM, the LC50 (concentration killing 50% of starting cells) (MDA-MB-435) was > 100 µM and the TGI (MDA-MB-435) was 5.83 µM. For the same compound, the GI50 (DU-145) was 24.7 µM, the TGI (DU-145) was > 100 µM and the CC50 (DU-145; [7]) was > 100 µM. For the same compound, the growth at 10 µM (HOP-92) was 92.8%, the LC50 (lethal concentration, 50% cell kill) (CAKI-1) was > 100 µM and the GI50 (LOX IMVI [4]) was 7.25 µM. For the same compound, the TGI (LOX IMVI [4]) was > 100 µM, the CC50 (LOX IMVI [4]; [7]) was > 100 µM and the GI50 (UACC-257) was 5.65 µM. The LC50 (concentration killing 50% of cells) (UACC-257) was > 100 µM, the TGI (UACC-257) was > 100 µM and the inhibition in vivo at 50 µmol/kg (Rattus norvegicus) was 33.3%. The growth at 10 µM (PC-3) was 77.9%, the GI50 (OVCAR-4 [5]) was 76.9 µM and the LC50 (OVCAR-4 [5]) was > 100 µM. For the same compound, the TGI (OVCAR-4 [5]) was > 100 µM, the GI50 (OVCAR-3) was 3.41 µM and the LC50 (lethal concentration, 50% net cell kill) (OVCAR-3) was > 100 µM. The TGI (OVCAR-3) was 9.44 µM, the GI50 (UACC-62) was 4 µM and the LC50 (50% net cell kill concentration) (UACC-62) was > 100 µM. For the same compound, the TGI (UACC-62) was > 100 µM, the growth at 10 µM (SK-MEL-5) was 68.3% and the growth at 10 µM (T47D) was 84.8%. For the same compound, the growth at 10 µM (LOX IMVI [6]) was 67.5%, the growth at 10 µM (MCF7) was 82.8% and the growth at 10 µM (SN12C) was 90.3%. The growth at 10 µM (RXF 393) was 81.2%, the GI50 (HT-29) was 3.7 µM and the LC50 (50% lethal concentration) (HT-29) was > 100 µM. The TGI (HT-29) was 32.3 µM, the GI50 (UO-31) was 14.8 µM and the LC50 (concentration killing 50% of cells) (UO-31) was > 100 µM. For the same compound, the TGI (UO-31) was > 100 µM, the GI50 (SNB-19) was 50.4 µM and the TGI (SNB-19) was > 100 µM. The CC50 (SNB-19; [7]) was > 100 µM and the growth at 10 µM (SF-539) was 73.8%.
